The M2OR odorant receptor database

biological target: T1, OR1A1 (Homo sapiens) (UniProt Q9P1Q5); conditions: stereoisomer not certain
T1 sequence (whole entry): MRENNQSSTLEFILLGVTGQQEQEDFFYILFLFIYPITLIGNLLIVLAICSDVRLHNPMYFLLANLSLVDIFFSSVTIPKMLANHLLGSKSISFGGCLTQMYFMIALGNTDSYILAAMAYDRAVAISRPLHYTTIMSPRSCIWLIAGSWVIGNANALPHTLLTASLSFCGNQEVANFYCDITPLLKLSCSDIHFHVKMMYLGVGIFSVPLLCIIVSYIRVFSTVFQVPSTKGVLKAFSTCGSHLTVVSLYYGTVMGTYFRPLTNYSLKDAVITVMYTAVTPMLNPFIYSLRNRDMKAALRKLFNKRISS
Outline: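 Each entry records the cell line, G-protein, co-transfected protein and tags used. Methods varied with the source, often transient luciferase assays in mammalian cell lines. A receptor–molecule pair is called responsive (active) if the original authors judged its signal statistically different from baseline and non-responsive (inactive) otherwise.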

SMILES	odorant receptor agonist call
CC(C)=CCCC(C)=CCCC(C)=CCO	inactive
CCCC(C)C=O (stereo unspecified)	inactive
O=c1ccc2ccccc2o1	inactive
CCC(=O)C(C)=O	inactive
CCCCCCOC(C)=O	inactive
CCOC(=O)C(C)C	inactive
CC(C)CO	inactive
CCCCCCCCCCO	active
Cc1cccc(O)c1	inactive
CC=CC(=O)C1=C(C)C=CCC1(C)C	inactive
CCCCCCCCCO	inactive
CCC(C(=O)O)c1ccccc1 (stereo unspecified)	inactive
CCCCCCC(C)=O	active
OCC=Cc1ccccc1	inactive
C=C(C)C1CC=C(C)C(OC(C)=O)C1 (stereo unspecified)	inactive
CCC(C)C(=O)OC (stereo unspecified)	inactive
CCCCCC1CCCC(=O)O1 (stereo unspecified)	inactive
CCCCCCCC(=O)[O-].[H+]	inactive

SMILES	odorant receptor agonist call
CC=O	inactive
CCCCCCCCCC(=O)OCC	inactive
CCC(=O)C(C)S (stereo unspecified)	inactive
CCOC(=O)CCSC	inactive
CC(C)C12CCC(C)(CC1)O2	inactive
SCCc1ccccc1	active
CC(=O)C=CC1C(C)=CCCC1(C)C (stereo unspecified)	inactive
CCCCC(=O)C(C)=O	inactive
c1ccccc1	inactive
C=Cc1ccc(O)c(OC)c1	inactive
CCC=CCC=O	inactive
C=CCSC	inactive
CCCCCC1=C(C)CCC1=O	active
CCOC(=O)C(C)CC (stereo unspecified)	inactive
CCOC(=O)CC(C)C	inactive
O=C(O)C=Cc1ccc(O)cc1	inactive
CC(=O)Oc1ccccc1	inactive
CCCCC=CC=CC=O	inactive
